These results are taken from article PMC6399515 (Insect Biochemistry and Molecular Biology, 2016).

The target in one series is T1, CYP6P3 (Anopheles gambiae, UniProt Q8T632).
T1 sequence (Q8T632 1-509): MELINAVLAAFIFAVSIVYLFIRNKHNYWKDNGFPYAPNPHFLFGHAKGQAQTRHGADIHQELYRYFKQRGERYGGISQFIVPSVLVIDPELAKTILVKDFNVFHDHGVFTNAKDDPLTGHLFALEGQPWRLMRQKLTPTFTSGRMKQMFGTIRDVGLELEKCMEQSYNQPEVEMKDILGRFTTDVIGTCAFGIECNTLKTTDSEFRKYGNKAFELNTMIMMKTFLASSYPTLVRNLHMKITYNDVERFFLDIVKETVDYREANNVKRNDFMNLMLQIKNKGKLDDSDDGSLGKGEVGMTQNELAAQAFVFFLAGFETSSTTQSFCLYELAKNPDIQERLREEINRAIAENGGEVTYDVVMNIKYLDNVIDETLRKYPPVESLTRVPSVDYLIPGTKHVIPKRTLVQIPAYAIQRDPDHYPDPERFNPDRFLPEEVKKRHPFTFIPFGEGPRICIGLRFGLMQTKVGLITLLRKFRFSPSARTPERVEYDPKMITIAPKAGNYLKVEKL
T1 sequence (Q86QH5 1-679 partner): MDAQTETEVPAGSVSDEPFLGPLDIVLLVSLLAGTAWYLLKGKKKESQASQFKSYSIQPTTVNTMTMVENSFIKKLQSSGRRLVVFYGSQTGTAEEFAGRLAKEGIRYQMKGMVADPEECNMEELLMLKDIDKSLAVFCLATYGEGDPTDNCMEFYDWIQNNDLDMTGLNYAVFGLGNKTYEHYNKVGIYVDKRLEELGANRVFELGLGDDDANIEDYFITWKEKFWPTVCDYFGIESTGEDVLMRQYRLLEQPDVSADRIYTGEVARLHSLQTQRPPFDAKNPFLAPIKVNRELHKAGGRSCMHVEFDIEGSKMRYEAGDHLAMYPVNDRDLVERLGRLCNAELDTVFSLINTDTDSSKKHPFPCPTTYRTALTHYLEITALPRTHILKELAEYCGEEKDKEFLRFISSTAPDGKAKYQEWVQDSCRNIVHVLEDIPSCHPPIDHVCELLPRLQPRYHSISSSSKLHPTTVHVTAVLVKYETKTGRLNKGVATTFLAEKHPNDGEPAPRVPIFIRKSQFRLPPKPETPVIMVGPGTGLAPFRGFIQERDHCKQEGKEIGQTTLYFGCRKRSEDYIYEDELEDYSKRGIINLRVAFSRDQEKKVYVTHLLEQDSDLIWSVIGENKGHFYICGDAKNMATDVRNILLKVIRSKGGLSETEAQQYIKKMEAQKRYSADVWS
T1 sequence (Q86QH4 1-128 partner): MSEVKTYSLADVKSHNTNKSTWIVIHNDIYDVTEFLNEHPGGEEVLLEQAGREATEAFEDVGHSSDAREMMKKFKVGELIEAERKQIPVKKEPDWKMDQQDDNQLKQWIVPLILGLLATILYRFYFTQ
Put plainly: Reciprocal IC50 of CYP6P3 metabolism of PPF and permethrin. The format is biochemical. The gist of the method:
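CYP6P3 was expressed with AgCPR in E. coli JM109 membranes, with b5 added at 10:1 b5:P450. Reactions ran at 30 °C for 90 min with shaking: 0.1 μM P450, 1.0 μM b5, 0.2 M Tris-HCl pH 7.4, 0.25 mM MgCl2, NADPH-regenerating system. PPF (0–1.6 mM) or permethrin (0–3.2 mM) was titrated against the other at fixed 20 μM. Substrate loss was read by C18 HPLC at 232 nm, triplicate controls.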

The subject of series [1] is all mosquito P450s of the panel apart from CYP6Z2 (CYP6M2, CYP6P2, CYP6P3, CYP6P4, CYP9J5). As to the kind of experiment: in vitro. The settings on record: Anopheles gambiae.
For a further series, the target named is CYP6M2 (Anopheles gambiae, UniProt Q7Q449). Put plainly: biochemical.
Sequence of CYP6M2 (Q7Q449 1-499, one chain of several): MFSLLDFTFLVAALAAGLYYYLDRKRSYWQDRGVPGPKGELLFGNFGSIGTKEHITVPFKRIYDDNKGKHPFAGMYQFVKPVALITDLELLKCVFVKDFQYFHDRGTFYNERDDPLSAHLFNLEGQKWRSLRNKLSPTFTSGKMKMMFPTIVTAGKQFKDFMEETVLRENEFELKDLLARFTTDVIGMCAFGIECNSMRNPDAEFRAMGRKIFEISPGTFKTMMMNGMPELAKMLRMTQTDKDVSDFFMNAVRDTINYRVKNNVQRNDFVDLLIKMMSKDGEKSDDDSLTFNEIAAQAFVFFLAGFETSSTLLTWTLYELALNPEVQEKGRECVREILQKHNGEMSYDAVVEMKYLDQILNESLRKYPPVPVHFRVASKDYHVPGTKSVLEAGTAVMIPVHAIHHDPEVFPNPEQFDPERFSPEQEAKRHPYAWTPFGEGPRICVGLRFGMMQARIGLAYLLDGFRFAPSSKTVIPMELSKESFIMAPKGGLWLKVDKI
The next series addresses T2, CYP6P4 (Anopheles gambiae, UniProt Q7QCY8).
T2 sequence (Q7QCY8 1-506): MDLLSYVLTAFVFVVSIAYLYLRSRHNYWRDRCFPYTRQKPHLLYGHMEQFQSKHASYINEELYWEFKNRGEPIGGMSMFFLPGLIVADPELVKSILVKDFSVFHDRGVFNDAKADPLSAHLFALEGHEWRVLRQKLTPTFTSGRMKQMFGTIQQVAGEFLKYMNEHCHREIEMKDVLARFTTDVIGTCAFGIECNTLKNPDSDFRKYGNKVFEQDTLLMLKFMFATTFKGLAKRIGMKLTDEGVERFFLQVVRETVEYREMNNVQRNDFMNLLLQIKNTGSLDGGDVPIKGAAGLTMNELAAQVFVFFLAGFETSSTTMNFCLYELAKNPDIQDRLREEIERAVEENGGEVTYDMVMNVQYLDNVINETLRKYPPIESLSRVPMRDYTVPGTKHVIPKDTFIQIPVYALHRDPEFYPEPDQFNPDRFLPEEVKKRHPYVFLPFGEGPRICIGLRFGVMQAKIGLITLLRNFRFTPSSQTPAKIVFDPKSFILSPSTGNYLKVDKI
T2 sequence (Q86QH5 1-679 partner): T1 sequence (Q86QH5 1-679 partner)
T2 sequence (Q86QH4 1-128 partner): T1 sequence (Q86QH4 1-128 partner)

Series [2] concerns An. gambiae Kisumu strain. Put plainly: Glass tube assay, ovary development of adult females, Kisumu strain. The format is in vivo, Anopheles gambiae. The gist of the method:
(§1)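 Borosilicate glass tubes were coated with PPF at 0.55, 2.75 or 5.5 mg/m2, with an acetone-only tube as control, and used the day they were made. Per concentration, two groups of fifteen 5–7-day-old females (n = 30) were acclimated 60 min, then exposed 3 min. They were held 24 h on 10% sucrose, then five days in the insectary. Ovaries were dissected and scored normal or abnormal.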

The subject of series [3] is An. gambiae Tiassalé strain. As to the kind of experiment: Glass tube assay, ovary development of adult females, Tiassalé strain. The format is in vivo, Anopheles gambiae. The gist of the method:
as §1

Another series has as its system CYP6P family and CYP6Z2. Conditions: Anopheles gambiae, pH 7.4.
In series [4] the test system is all mosquito P450s of the panel except CYP6Z2 and CYP6P2 (CYP6M2, CYP6P3, CYP6P4, CYP9J5). As to the kind of experiment: in vitro. Conditions: Anopheles gambiae.
[5] abbreviates: 3 min exposure, half of 5.5 mg/m^2.

For orientation: IC50 means the point on the concentration scale where inhibition reaches its midpoint. Take `CC1(C)C(C=C(Cl)Cl)C1C(=O)OCc1cccc(Oc2ccccc2)c1` (mixture of isomers) [Permethrin, 3-phenoxybenzyl (1R,S)-cis,trans-3-(2,2-dichlorovinyl)-2,2-dimethylcyclopropanecarboxylate]: the IC50 is 61.2 µM at CYP6P3; 1 to 10 µM in series [1] (pH 7.4, IC50 of DEF activity); 1 to 10 µM in series [1] (pH 7.4, category of inhibition of DEF activity); 8.07 µM against CYP6M2. Also, the “strength of inhibition relative to PPF” value in the series with mosquito P450s was 2–3 fold.
On to `CCCCOCCOCCOCc1cc2c(cc1CCC)OCO2` [PBO, piperonyl butoxide], for which, on CYP6P4, the “Inhibition ratio (%): reduction of PPF depletion caused by PBO” value came to 94.6%.
On to `CC(COc1ccc(Oc2ccccc2)cc1)Oc1ccccn1` (centres unmarked) [PPF, pyriproxyfen], for which the IC50 on CYP6P3 is 92.7 µM; in series [4] (pH 7.4, IC50 of DEF activity), over 10 µM; in series [4] (pH 7.4, category of inhibition of DEF metabolism), over 10 µM; at CYP6M2, 14.1 µM. Moreover, the mosquitoes sterilized result is recorded as “completely sterilized” in [2] (3 min exposure to 5.5 mg/m^2), 76% in series [2] (setting [5]) and 75% in series [3] (3 min exposure to 5.5 mg/m^2). For the same compound, the “impact on ovary development” value in series [3] (setting [5]) is “no impact”. Further, at CYP6P4 (Anopheles gambiae, pH 7.4), the “% PPF depletion + PBO” value came out at 4.44 ± 1.99%. In addition, the “% PPF depletion −PBO” value at CYP6P4 (Anopheles gambiae, pH 7.4) is listed as 81.63 ± 0.63%. For the same compound, the PPF depletion with CYP6P family and CYP6Z2 is 58–100%.
